The values that follow come from ChEMBL document CHEMBL4513216, “Probing the Open Global Health Chemical Diversity Library for Multistage-Active Starting Points for Next-Generation Antimalarials” (ACS Infect Dis, 2020).

This series can be described thus: Toxicity liver stage against HepG2, at 10uM. The format is cell-based. Details: test concentration 10 uM, cell line HepG2-A16-CD81EGFP. As to conditions: human, HepG2-A16-CD81EGFP cells; read-out: INHIBITION
In a few lines: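 Uninfected HepG2-A16-CD81EGFP cells, 3 × 10^3 per well, 1536-well, plated on prespotted compound at 10 μM final, parasite-free screening media added to match infected plates; puromycin 10 μM positive, DMSO 0.5% negative; run in parallel with 48 h PbLuc assay at 37 °C, 5% CO2; viability by CellTiter-Glo luminescence, normalized to controls.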
Consider `CC(C)c1noc([C@@H]2Cc3[nH]cnc3CN2C(=O)Nc2ccccc2)n1`, for which the cytotoxicity at 10 µM worked out at 0.0515%. `O=C1CC2(CCN(C(=O)c3ccncc3)CC2)Oc2c(Cl)cc(Cl)cc21`: the cytotoxicity at 10 µM amounted to 5.17%. For the molecule `CC(C)(C)n1ncc2c1NC(=O)CSC2c1ccc2c(c1)OCCO2` (stereo unspecified), the cytotoxicity at 10 µM is -1.74%. For `O=C(C1CC1)N1CCN(c2ccc(-n3cncn3)nn2)CC1`, the cytotoxicity at 10 µM was -4.83%. Turning to `O=C(CC1CC1)N1CCC2(CC1)C(=O)NCCN2Cc1ccccc1`, the cytotoxicity at 10 µM was -3.33%.

As for `O=C(NCc1ccccc1)N1C[C@H]2CCN[C@H]2C1`, the cytotoxicity at 10 µM is -5.54%. Consider `O=C1COC2(CCN(C(=O)c3cnccn3)CC2)CN1CC1CC1`, for which the cytotoxicity at 10 µM is -16%. For the molecule `O=C([C@H]1CCCO1)N1Cc2nccn2CC(COc2cccnc2)C1` (stereo partly specified), the cytotoxicity at 10 µM was determined as 7.45%. In the case of `Cc1nc([C@H]2C[C@H]3CN(C(=O)c4cc(C)c(C)s4)CC[C@@H]3O2)no1`, the cytotoxicity at 10 µM was 0.732%. Take `O=C1COC2(CCN(Cc3ccncc3)CC2)CN1CC1CC1`: the cytotoxicity at 10 µM is -3.84%.

As for `CCOc1ccc(NC(=O)c2cc3c([nH]c2=O)CCC3)cc1`, the cytotoxicity at 10 µM stood at 6.5%. As to `Cc1cc2nc(SCC(=O)N3CCOCC3)n(CC(C)C)c(=O)c2[nH]1`, the cytotoxicity at 10 µM was found to be 1.36%. Turning to `Cc1cccc(COC[C@]23COC[C@H]2CN(C(=O)c2ccsc2)C3)n1`, the cytotoxicity at 10 µM was -7.85%. As to `CN1CCN(C(=O)[C@@H]2CCO[C@@H]3CCN(c4ncccn4)C[C@@H]32)CC1`, the cytotoxicity at 10 µM is -4.96%. `O=C(N[C@@H]1CN(Cc2cccs2)[C@@H]2CCCO[C@@H]21)C1CC1`: the cytotoxicity at 10 µM was determined as 3.63%. Next, `CN(C)c1ncc(-c2ccc(C(N)=O)cc2)c(C2CNCCO2)n1` (stereo unspecified): -1.42%. In the case of `COC1CCCOC12CCN(C(=O)c1ccc3[nH]nnc3c1)CC2` (stereo unspecified), the cytotoxicity at 10 µM was -3.97%.

Consider `CNc1cc(C2CN(C(=O)c3ccn(C)n3)CCO2)nc(C)n1` (stereo unspecified), for which the cytotoxicity at 10 µM stood at 12.6%. Turning to `Cc1cc(NC(=O)c2ccc(C)c(F)c2)[nH]n1`, the cytotoxicity at 10 µM was -42.1%.

For `CC1CS(=O)(=O)CCN1Cc1ccccc1N(C)C` (stereo unspecified), the cytotoxicity at 10 µM came to 5.29%. Regarding `CCc1nsc(N2CCn3c(nnc3-c3ccccc3)C2)n1`, the cytotoxicity at 10 µM worked out at 3.67%.

For `O=C(c1cccnc1N1CCCC1)N1CCOC(c2ccccc2)C1` (stereo unspecified), the cytotoxicity at 10 µM was found to be 3.13%. Next, `COc1ccccc1CC(NC(=O)N1CCC[C@@H]1CO)C(C)C` (stereo partly specified): 3.34%. Consider `CN(C)C(=O)CN(C)C(=O)c1cccn1CCc1ccccc1`, for which the cytotoxicity at 10 µM was determined as 1.17%. Next, `CN(C)S(=O)(=O)c1ccc(=O)n(CC2CCCO2)c1` (stereo unspecified): -3.54%. Regarding `Cc1ccccc1C(NC(=O)NCC1(CO)CC1)C1CC1` (stereo unspecified), the cytotoxicity at 10 µM is -7.16%.

Consider `Cc1ccc(C(=O)NCCS(=O)(=O)N2CCSCC2)n1C`, for which the cytotoxicity at 10 µM was -0.506%. `CCN(CC)c1ccc(CNC(=O)c2ccc(=O)[nH]n2)cn1`: the cytotoxicity at 10 µM is 4.16%. Take `COc1cc(Cl)c(C)cc1NC(=O)CCNc1ccc(C#N)cn1`: the cytotoxicity at 10 µM came out at 0.423%. Next, `CCCNC(=O)CC1OCCc2ccsc21` (stereo unspecified): -1.5%.

For the molecule `COc1cccc(CCC(=O)N2CCN(Cc3noc(C)n3)CC2)c1`, the cytotoxicity at 10 µM came out at 3.09%. Next, `CCC(C)Sc1nncn1-c1ccc(OC)nc1` (stereo unspecified): -1.35%.

On to `Cc1cc2n(n1)CC(CNC1CCN(C3CC3)CC1)CN2` (stereo unspecified), for which the cytotoxicity at 10 µM was 4.16%. Turning to `Cn1cc(-c2csc(N3CCN(c4nccs4)CC3)n2)cn1`, the cytotoxicity at 10 µM was 6.23%. Next, `CCc1noc(CN2CCC(NC(=O)c3ccc(C)s3)CC2)n1`: -5.04%; `COc1ccsc1C(=O)Nc1cc(CN2CCOCC2)ccc1C`: -0.0813%; `COc1ccc(F)cc1CSCC(=O)N(CCC#N)CCC#N`: 0.0531%.

With `Cc1ccc(O)c(C(=O)N2CCCC2c2nncn2CC(C)C)c1` (stereo unspecified), the cytotoxicity at 10 µM was -3.27%.

Regarding `O=C1CCc2cc(OCCN3CCc4cncnc4C3)ccc2N1`, the cytotoxicity at 10 µM is -7.2%. Regarding `CC(C)Oc1ccc(-c2csc(Cn3ccc(=O)[nH]c3=O)n2)cc1`, the cytotoxicity at 10 µM was determined as 0.137%.

With `NC(=O)NC(=O)CCSCc1cc(F)cc2cccnc12`, the cytotoxicity at 10 µM amounted to 1.88%.

`Cc1ccc(-c2n[nH]cc2CNCC2CCS(=O)(=O)C2)o1` (stereo unspecified): the cytotoxicity at 10 µM amounted to 12.4%. Consider `CN(CC(N)=O)C(=O)c1cnc(-c2ccc(Cl)s2)s1`, for which the cytotoxicity at 10 µM was -5.02%.

`O=C(CNC(=O)C1CC1)NCC(F)(F)F`: the cytotoxicity at 10 µM is -5.82%. Consider `c1csc(N2CCN(c3nccn4cnnc34)CC2)n1`, for which the cytotoxicity at 10 µM is -5.81%. Consider `CN(C)C(=O)Cn1ccc2cc(NC(=O)N3CCOCC3)ccc21`, for which the cytotoxicity at 10 µM worked out at 6.35%. For the molecule `CCc1noc(C(C)N(C)CC(=O)Nc2cccc(C)n2)n1` (stereo unspecified), the cytotoxicity at 10 µM is 0.407%.

With `Cc1n[nH]c(C2CN(C(=O)CCc3ccco3)CCO2)n1` (stereo unspecified), the cytotoxicity at 10 µM is -1.95%. Turning to `COCCOCC(=O)Nc1ccc(C)cc1F`, the cytotoxicity at 10 µM was -3.81%.

As for `Cc1nn(CC(=O)N2CCCCC2Cn2cccn2)c(C)c1Cl` (stereo unspecified), the cytotoxicity at 10 µM came to 2.35%.

As for `CC(C)Cc1nc(CN(C)c2cc(C(C)C)nc3ccnn23)no1`, the cytotoxicity at 10 µM was found to be 3.61%. On to `Cc1ccc(CN2C[C@@H](C(=O)O)[C@H](c3cccnc3)C2)s1`, for which the cytotoxicity at 10 µM came to 4.17%. With `O=C(c1cccc(S(=O)(=O)NCCc2nccs2)c1)N1CCOCC1`, the cytotoxicity at 10 µM was -4.19%. As to `O=C1CN(C(=O)CC2C(=O)NCCN2CC2CCCCC2)CCN1` (stereo unspecified), the cytotoxicity at 10 µM was -7.41%. Take `Cc1ccccc1CN1C[C@@H](CN(C)CCO)[C@@H](CO)C1`: the cytotoxicity at 10 µM is -1.03%.

In the case of `CN(CCc1ncnn1-c1ccccc1Cl)C1CCS(=O)(=O)C1` (stereo unspecified), the cytotoxicity at 10 µM worked out at 9.53%. Next, `Cc1cccn2c(CC(=O)N3CCC(Oc4ncccn4)CC3)cnc12`: 6.78%; `CCCC(C(=O)NC1CCN(S(C)(=O)=O)CC1)n1cccc1` (stereo unspecified): -3.71%; `COCCN1CCCC2(CCN(c3nc(C)nc4c3CCC4)C2)C1=O` (stereo unspecified): -11.4%. Next, `Cc1ccc2[nH]c(CN(C)Cc3n[nH]c4c3CCC4)nc2c1`: 4.85%; `CC(C)CN1CC(C(=O)NCCc2c[nH]cn2)CC1=O` (stereo unspecified): -3.62%; `Cn1ccnc1SCCNC(=O)c1cc(S(N)(=O)=O)ccc1F`: -3.45%. Consider `CC(=O)NCC(=O)N1CCCC(C(=O)c2ccc(C(C)(C)C)cc2)C1` (stereo unspecified), for which the cytotoxicity at 10 µM was found to be 5.78%.

Turning to `CCC(C(=O)N(C)Cc1cc(COC)[nH]n1)n1cccn1` (stereo unspecified), the cytotoxicity at 10 µM is -5.89%. As for `COCCn1ccnc1C1CCN(C(=O)c2cccc(COC)n2)CC1`, the cytotoxicity at 10 µM stood at 1.62%. `Cc1nc(NCC(O)CN2CCCCCC2)c2c(C)nn(C)c2n1` (stereo unspecified): the cytotoxicity at 10 µM was -2.86%. As for `CC(=O)N1CCN(c2cc(-n3cnc(C)c3C)nc(C)n2)CC1`, the cytotoxicity at 10 µM was determined as 0.727%. Turning to `Cc1cccnc1[C@H](C)NC(=O)Cc1cc2c(cc1Cl)OCCO2`, the cytotoxicity at 10 µM was -8.26%. Consider `CCCC1(CO)CCCN(c2ncccc2F)C1` (stereo unspecified), for which the cytotoxicity at 10 µM was -6.83%.

For the molecule `O=C(Cc1cccc(F)c1)NCCCNC(=O)c1cccc(O)c1`, the cytotoxicity at 10 µM turned out to be 1.06%. Next, `Cc1ccc(-c2nnc(CN3CCCCC3Cn3cncn3)o2)cc1` (stereo unspecified): 3.84%; `Cc1ccc(C(C)N(C)Cc2nc3c(cnn3C)c(=O)[nH]2)s1` (stereo unspecified): -4.31%; `COc1ccc(CNCC2CCN(c3ccccc3OC)C2)cc1O` (stereo unspecified): -8.54%.

For `Cc1cccc(-c2ccc(C(=O)NCC3CCCO3)c(=O)[nH]2)c1` (stereo unspecified), the cytotoxicity at 10 µM is -7.36%. Next, `CC(C)c1noc(CCCC(=O)NC(C)c2ccccn2)n1` (stereo unspecified): -4.36%.

On to `Cn1ncc2c(=O)[nH]c(CN3CCCC3c3cccc(F)c3)nc21` (stereo unspecified), for which the cytotoxicity at 10 µM is -9.14%. Turning to `Cc1cnn(CC2CCCN2C(=O)c2sccc2-n2cnnn2)c1` (stereo unspecified), the cytotoxicity at 10 µM is -15%. Next, `CCCc1noc2ncc(C(=O)N3CCCC3c3cnn(C)c3)cc12` (stereo unspecified): -11.9%; `Cc1ccc(NC2CCN(C(=O)COc3ccccc3)CC2)nn1`: -3.25%. Take `CCN(Cc1nc2c(cnn2C)c(=O)[nH]1)Cc1ccccc1Cl`: the cytotoxicity at 10 µM is -22.7%. Take `CSC(C)C(=O)NCc1ccc(-n2cncn2)nc1` (stereo unspecified): the cytotoxicity at 10 µM came to 3.28%.

For the molecule `COc1ccc(-c2cc(C3CCNCC3)nc(C)n2)cc1`, the cytotoxicity at 10 µM was determined as 10.2%.

For the molecule `COc1ccc(CNCC(C)Oc2ccccn2)cc1` (stereo unspecified), the cytotoxicity at 10 µM was -2.7%.

In the case of `Cn1ncc2c1C(COCC1CC1)N(Cc1ccoc1)CC2` (stereo unspecified), the cytotoxicity at 10 µM was determined as 1.04%. As for `O=C(CN1CC(c2nc(-c3ccco3)no2)C1)NCc1ccc(F)cc1`, the cytotoxicity at 10 µM is -5.07%. As for `O=S(=O)(C1CC1)N1CCO[C@H]2[C@@H](Oc3ncccc3F)CC[C@@H]21`, the cytotoxicity at 10 µM was 1.67%. Regarding `c1cncc(N2CCC3(CCCN(c4ccncc4)C3)CC2)c1`, the cytotoxicity at 10 µM was 1.84%. Turning to `CCn1cc2c(n1)CN(C(=O)c1ccncc1)CC2COCC1CC1` (stereo unspecified), the cytotoxicity at 10 µM is -2.37%. Regarding `NC(=O)c1ccc(CNC2CC2)cc1`, the cytotoxicity at 10 µM is 8.57%. `O=C(c1ccnnc1)N1CC[C@]2(C[C@H](Oc3ncccc3F)CO2)C1`: the cytotoxicity at 10 µM came to 3.42%.

In the case of `Cc1cccc(CN2CCC3(CCCN(C(=O)N4CCCC4)C3)C2=O)n1` (stereo unspecified), the cytotoxicity at 10 µM stood at 8.76%. With `Cc1nnc([C@@H]2CC[C@@H]3[C@@H](CCN3Cc3ccccn3)O2)o1`, the cytotoxicity at 10 µM turned out to be 11.3%.

Consider `O=C(C1CCCO1)N1CCc2ncnc(NC3CCC3)c2CC1` (stereo unspecified), for which the cytotoxicity at 10 µM is -5.16%.

Regarding `COCC1CN(C(=O)c2ccco2)Cc2cn(C)nc21` (stereo unspecified), the cytotoxicity at 10 µM is 9.08%. Turning to `O=C(CCn1cc(Cl)cn1)N1C[C@H]2CC[C@@H](C1)N(Cc1ccccn1)C2`, the cytotoxicity at 10 µM came to 7.15%. Next, `CCn1ncc(-c2nc3c[nH]n(CC)c-3n2)c1C`: 2.13%.
